CHO parental Ca = ATP-evoked calcium signal inhibitors, parental CHO, primary screen, counter-screen for OX1R antagonist project, cell-based, fluorescence, Fluo-8 calcium dye | inhibition, % at 5.6 µM | actives 0.63% (n = 330,000) | parental CHO-K1, ATP-induced calcium, Fluo-8 fluorescence | AID 463079, 2010;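 active means inhibition above that plate's mean sample inhibition plus 3 SD, cut at about 26% in these data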
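Material – parental CHO cells · Reagent – ATP stimulus · Compound – single nominal dose of 5.6 µM per compound · Detection – Fluo-8 fluorescence · Read-out basis – percent inhibition of calcium signal · Controls – ATP-challenged DMSO wells low, unchallenged DMSO wells high · Repeats – no replicates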
OX1R antag-1 = OX1R (HCRTR1) antagonists, primary screen, fluorescence, CHO/OX1R cells, Fluo-8 calcium, orexin A; Orexin/Hypocretin receptor type 1 (Homo sapiens), O43613; Fluo-8 calcium fluorescence; inhibition, % at 5 µM; actives 0.43% (n = 330,000); AID 434989, 2010;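 active means inhibition above its plate's threshold, mean inhibition of all tested compounds on the plate plus 3 SD, cut at about 37% in these data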
Target sequence (O43613 whole entry, looked up): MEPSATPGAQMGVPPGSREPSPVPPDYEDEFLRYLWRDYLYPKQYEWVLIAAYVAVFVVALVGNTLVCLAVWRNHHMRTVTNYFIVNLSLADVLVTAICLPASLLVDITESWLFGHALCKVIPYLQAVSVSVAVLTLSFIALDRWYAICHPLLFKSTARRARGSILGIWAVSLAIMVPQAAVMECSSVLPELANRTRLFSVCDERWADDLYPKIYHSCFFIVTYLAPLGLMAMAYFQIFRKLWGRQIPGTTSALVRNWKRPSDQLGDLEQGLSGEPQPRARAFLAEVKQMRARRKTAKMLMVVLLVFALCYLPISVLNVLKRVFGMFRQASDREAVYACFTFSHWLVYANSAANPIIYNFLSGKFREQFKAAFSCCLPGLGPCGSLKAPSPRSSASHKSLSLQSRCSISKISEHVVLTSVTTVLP
NTR1 agonist = agonists of human NTR1, primary screen, imaging, U2OS cells, beta-arrestin-GFP, high content; Neurotensin receptor type 1 (Homo sapiens), P30989; activation, % at 20 µM; actives 0.17% (n = 330,000); NTR1-U2OS beta-arrestin-GFP spot imaging, agonist mode; AID 493036, 2011;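 active means activation at or above 40% of the spot to cytoplasm intensity ratio, with at least 20 cells analyzed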
OX1R antag-2 = antagonists of human orexin 1 receptor (OX1R). AID 485270, 2010. Orexin/Hypocretin receptor type 1 (Homo sapiens), O43613. actives 1.8% (n = 330,000). inhibition, % at 6.6 µM. OX1R-expressing cells, FRET antagonist read-out; in the data active means inhibition mostly above about 38%, no sharp cut-off; inactive means mostly below about 40%
TAAR1 ag = human TAAR1 agonists, primary screen, Fluo-8 calcium fluorescence, CHO RD-HGA16 cells | vehicle wells 0%, saturating PEA agonist 100% | Trace amine-associated receptor 1 (Homo sapiens), Q96RJ0 | AID 624467, 2012 | actives 0.99% (n = 360,000) | activation, % at 3 µM;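 active means activation above the mean activation of all test compounds in the run plus 3 SD, cut at about 38% in these data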
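Test system: RD-HGA16 (CHO) cells co-expressing Gα16 and hTAAR1 / Benchmarks: DMSO vehicle as 0%, PEA at EC100 as 100% / Repeats: no replicates (n 1) / Measure: % activation from peak over basal fluorescence ratio, DMSO-to-PEA scaled / Timing: 17-24 h plating, Fluo-8 75 min 37 °C, 30 min RT / Technique: kinetic Fluo-8 calcium fluorescence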
TAAR1 antagonist = human TAAR1 antagonists, primary screen, Fluo-8 calcium fluorescence, CHO RD-HGA16 cells; Trace amine-associated receptor 1 (Homo sapiens), Q96RJ0; antagonist; inhibition, % at 3 µM; actives 1.5% (n = 360,000);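 active means inhibition above a per-plate cutoff, the mean inhibition of test compounds on that plate plus 3 SD, cut at about 49% in these data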
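Assay system: RD-HGA16 CHO cells with stable hTAAR1 and Gα16 / Reagent: EC80 β-phenethylamine stimulus / Doses: 3 µM, single point / Timing: dye loading 75 min at 37 °C, then 30 min room temperature / Measured by: Fluo-8 intracellular calcium dye fluorescence, real-time kinetic reads / Controls: vehicle wells and EC80 agonist wells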
TAAR1 ag confirm = human TAAR1 agonists, retest of hits, confirmation, Fluo-8 calcium fluorescence, CHO RD-HGA16 cells; AID 651783, 2012; actives 82% (n = 2,400); scaled: DMSO 0%, maximal phenethylamine 100%; activation, % at 3 µM; shares compounds with TAAR1 ag;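 active means activation above a cutoff set at the run's mean compound activation plus 3 SD, cut at about 39% in these data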
Ga16 ag counter = nonselective calcium mobilization agonists, CHO-Ga16 cells, counter-screen for hTAAR1 agonist project, cell-based, fluorescence, CHO-Ga16 parental line | shares compounds with TAAR1 ag | Fluo-8 calcium fluorescence; normalized to maximal ATP response, DMSO zero | activation, % at 3 µM | actives 50% (n = 2,400) | AID 651787, 2012;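 active means activation above the run cutoff, the mean activation over all tested wells plus 3 SD, cut at about 12% in these data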
TAAR1 desens = TAAR1 desensitization by agonist hits, confirmation, counter-screen for TAAR1 agonist project, cell-based, fluorescence, tachyphylaxis. shares compounds with TAAR1 ag. CHO RD-HGA16 hTAAR1, Fluo-8 calcium, beta-PEA response inhibition. inhibition, % at 3 µM. actives 46% (n = 2,400);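 active means inhibition above the run cutoff, the mean inhibition of all test compounds plus 3 SD, cut at about 49% in these data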;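 further: beta-PEA stimulus applied at its EC80; loss of beta-PEA calcium signal after compound pretreatment read as receptor desensitization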
Ga16 nonsel ant = inhibition of ATP-evoked calcium response in CHO-Ga16 cells, counter-screen for TAAR1 agonist project, cell-based, fluorescence; shares compounds with TAAR1 ag; actives 39% (n = 2,400); CHO-Ga16 ATP-induced calcium, Fluo-8 fluorescence; inhibition, % at 3 µM;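 active means inhibition above the plate's mean compound inhibition plus 3 SD, computed per plate, cut at about 22% in these data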
Numbers stand for hits; 0 = inactive; - = no result shown. A selection: hits, their analogues and other compounds. The true share with any hit is near 4%.

SMILES | CHO parental Ca | OX1R antag-1 | NTR1 agonist | OX1R antag-2 | TAAR1 ag | TAAR1 antagonist | TAAR1 ag confirm | Ga16 ag counter | TAAR1 desens | Ga16 nonsel ant
COc1ccc2ccccc2c1/C=N/NC(=O)c1cccc(Br)c1 | 0 | 0 | 0 | 0 | 0 | 0 | - | - | - | -
CC(=O)Nc1ccc(-c2csc(NC(=O)Cc3ccccc3F)n2)cc1 | 0 | 0 | 0 | 0 | 0 | 0 | - | - | - | -
COC(=O)[C@H](Cc1ccccc1)N1C[C@@H](N2CCC[C@H]2C)CS1(=O)=O | - | - | - | - | 0 | 0 | - | - | - | -
CC1=C(C(=O)N(C)C)CC(CC(=O)NCCc2ccccn2)C(=O)N1CCCN1CCCC1=O (stereo unspecified) | - | - | - | - | 49 | 0 | 44 | 0 | 0 | 0
Nc1c(-c2n[nH]c(=S)n2-c2ccc(Cl)cc2Cl)cnn1-c1ccccc1 | 0 | 0 | 0 | 0 | 97 | 0 | 73 | 44 | 0 | 28
CC(=O)N1c2ccc(S(=O)(=O)N3CCCC(C(=O)NCc4ccccc4)C3)cc2CC1C (stereo unspecified) | 0 | 0 | 0 | 0 | 0 | 0 | - | - | - | -
N#CCc1ccc(NS(=O)(=O)c2ccc(C3CCCCC3)cc2)cc1 | 68 | 0 | - | 0 | 51 | 51 | 51 | 24 | 0 | 34
COC(=O)c1nc(N)sc1-c1ccc(Cl)c(Cl)c1 | 0 | 0 | 0 | 0 | 0 | 0 | - | - | - | -
Cc1[nH]c2ccccc2c1/C=N/NC(=O)c1ccccc1 | 0 | 0 | 0 | 0 | 0 | 0 | - | - | - | -
CCCOc1ccc(C(=O)NC(=S)NNC(=O)c2c(-c3ccccc3)noc2C)cc1 | 39 | 70 | 0 | 0 | 176 | 108 | 141 | 108 | 101 | 94
O=C(NCCc1cccs1)C1CC(c2cccc(F)c2)=NO1 (stereo unspecified) | 0 | 0 | 0 | 0 | 58.6 | 85.0 | 73.3 | 0 | 93.5 | 0
Cc1cc(/C=C(\C#N)C(N)=O)c(C)n1-c1ccc(N2CCOCC2)c([N+](=O)[O-])c1 | 0 | 0 | 0 | 0 | 91 | 0 | 114 | 53 | 73 | 29
CSCC[C@H](NC(=O)COc1ccc(Cl)cc1)C(=O)N1CCC2(CC1)NCCc1[nH]cnc12 | 0 | 0 | 0 | 0 | 52.0 | 0 | 0 | 0 | 0 | 0
CCOCCCNc1ccc(N2C(=O)C3CCCCC3C2=O)cc1[N+](=O)[O-] (stereo unspecified) | 0 | 0 | 0 | 0 | 44 | 0 | 0 | 0 | 0 | 0
Cc1[nH]c2ccccc2c1CC(=O)Nc1ccc(Nc2cccnc2)c(-c2cc(C(F)(F)F)cc(C(F)(F)F)c2)c1 | - | - | - | - | 0 | 0 | - | - | - | -
Cc1cc(=O)oc2cc(OCc3c(F)cccc3Cl)ccc12 | - | - | - | - | 0 | 0 | - | - | - | -
